Calls of active or inactive are those of the source. The calls are words filed in the database; no cut-off is given here.
How the values were obtained:
PANC-1 [1] = assay: Induction of apoptosis in human PANC1 assessed as increase in cleaved caspase-9 levels at 0.1 to 1 uM after 24 hrs by Western blot method; assay type: functional, cell-based
In short: (§1)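 PANC-1 cells were treated with graded compound concentrations for 24 h, then lysed. Proteins were separated by SDS-PAGE and blotted to PVDF. Blots were probed for PARP, cleaved PARP, caspase-3, cleaved caspase-3, caspase-9 and cleaved caspase-9, with GAPDH as loading control, and read by infrared imaging. Bands were quantified by densitometry as ratios normalized to GAPDH.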

[2] = Cmax in rat at 10 mg/kg, po after 0.083 to 24 hrs by LC-MS/MS method; assay type: ADME, organism-based; set-up: dose 10 mg/kg, route oral; conditions: in vivo
PANC-1 [3] = assay: Induction of apoptosis in human PANC1 assessed as increase in cleaved PARP levels at 0.1 to 1 uM after 24 hrs by Western blot method; assay type: functional, cell-based; in short: as §1
[4] = AUC (0 to t) in rat at 10 mg/kg, ip after 0.083 to 24 hrs by LC-MS/MS method; assay type: ADME, organism-based; set-up: dose 10 mg/kg, time 0.083-24 hr, route intraperitoneal; conditions: in vivo
[5] = Plasma concentration in rat at 10 mg/kg, ip after 36 hrs by LC-MS/MS method; assay type: ADME, organism-based
In short: (§2)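 Rats, n = 6 per group, each given a single 10 mg/kg dose. Blood was collected into heparinized tubes and centrifuged at 4 °C and 8000 rpm for 5 min. Plasma was analysed by LC–MS/MS.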

[6] = Bioavailability in rat at 10 mg/kg, ip after 0.083 to 24 hrs by LC-MS/MS method; assay type: ADME, organism-based; conditions: in vivo
[7] = Half life in rat at 10 mg/kg, ip after 0.083 to 24 hrs by LC-MS/MS method; assay type: ADME, organism-based; conditions: in vivo
[8] = Oral bioavailability in rat at 10 mg/kg after 0.083 to 24 hrs by LC-MS/MS method; assay type: ADME, organism-based; conditions: in vivo
PANC-1 [9] = assay: Induction of apoptosis in human PANC1 cells assessed as late apoptotic cells at 1 uM after 24 hrs by annexin V/propidium iodide staining-based flow cytometric method (reference value: 2.65%); assay type: functional
[10] = Plasma concentration in rat at 10 mg/kg, iv after 36 hrs by LC-MS/MS method; assay type: ADME, organism-based; in short: as §2
A549 = assay: Antiproliferative activity against human A549 cells after 48 hrs by MTT assay; assay type: functional, cell-based; conditions: A549, 48 h
In short: (§3)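 Cells were seeded at 5×10^5 cells/mL overnight and exposed to graded compound concentrations for 48 h. MTT (5 mg/mL stock) was added for 4 h at 37 °C, and formazan was dissolved in DMSO. Absorbance was read at 570 nm. IC₅₀ was fitted from the curves; values are mean ± SD, n = 3.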

PANC-1 [11] = assay: Induction of apoptosis in human PANC1 cells assessed as viable cells at 1 uM after 24 hrs by annexin V/propidium iodide staining-based flow cytometric method (reference value: 89.5%); assay type: functional; conditions: PANC-1, 24 h, read-out: Activity
PANC-1 [12] = assay: Antitumor activity against human PANC1 cells xenografted in nude mouse assessed as inhibition of tumor weight at 30 mg/kg, ip administered every 2 days for 21 days relative to vehicle-treated control; assay type: functional; conditions: PANC-1, ip
In short: (§4)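 Female nude mice received 1×10^7 PANC-1 cells subcutaneously in the right flank. After 4 weeks, mice bearing tumors averaging 100 mm³ were randomized into five groups. Dosing was 15, 30 or 60 mg/kg i.p. every two days for 21 days. Tumor volume = width² × length/2; tumors were weighed at sacrifice, and body weight was monitored.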

HCT-116 = assay: Antiproliferative activity against human HCT116 cells after 48 hrs by MTT assay; assay type: functional, cell-based; conditions: HCT-116, 48 h; in short: as §3
[13] = Cmax in rat at 10 mg/kg, ip after 0.083 to 24 hrs by LC-MS/MS method; assay type: ADME, organism-based; set-up: dose 10 mg/kg, route intraperitoneal; conditions: in vivo
[14] = Distribution co-efficient, log D of the compound at pH 7.4; assay type: physicochemical; conditions: buffer
In short: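 Intrinsic aqueous solubility and log D at pH 7.4 were measured on a pION Gemini Profiler.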

PANC-1 [15] = assay: Induction of apoptosis in human PANC1 cells assessed as viable cells at 2 uM after 24 hrs by annexin V/propidium iodide staining-based flow cytometric method (reference value: 89.5%); assay type: functional; conditions: PANC-1, 24 h, read-out: Activity
PANC-1 [16] = assay: Induction of apoptosis in human PANC1 cells after 24 hrs by annexin V/propidium iodide staining-based flow cytometric method; assay type: functional, cell-based
PANC-1 [17] = assay: Induction of apoptosis in human PANC1 cells assessed as early apoptotic cells at 2 uM after 24 hrs by annexin V/propidium iodide staining-based flow cytometric method (reference value: 7.25%); assay type: functional
[18] = AUC (0 to t) in rat at 10 mg/kg, iv after 0.083 to 24 hrs by LC-MS/MS method; assay type: ADME, organism-based; set-up: time upper 24 hr, time lower 0.083 hr, dose 10 mg/kg, route intravenous; conditions: in vivo
Mus musculus [19] = assay: Downregulation of VEGF expression in human PANC1 cells xenografted in nude mouse at 15 to 60 mg/kg, ip administered every 2 days for 21 days by immunohistochemical method; assay type: functional, organism-based
In short: (§5)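 Tumors came from the PANC-1 nude-mouse xenografts dosed at 15, 30 or 60 mg/kg i.p. every two days for 21 days. Tumor sections were stained immunohistochemically with antibodies against CD31, HIF-1α and VEGF.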

PANC-1 [20] = assay: Antitumor activity against human PANC1 cells xenografted in nude mouse assessed as inhibition of tumor weight at 60 mg/kg, ip administered every 2 days for 21 days relative to vehicle-treated control; assay type: functional; conditions: PANC-1, ip; in short: as §4
Mus musculus [21] = assay: Effect on HIF-1alpha expression in human PANC1 cells xenografted in nude mouse at 15 to 60 mg/kg, ip administered every 2 days for 21 days by immunohistochemical method; assay type: functional, organism-based; in short: as §5
PANC-1 [22] = assay: Induction of apoptosis in human PANC1 cells assessed as dead cells at 1 uM after 24 hrs by annexin V/propidium iodide staining-based flow cytometric method (reference value: 0.60%); assay type: functional
[23] = AUC (0 to t) in rat at 10 mg/kg, po after 0.083 to 24 hrs by LC-MS/MS method; assay type: ADME, organism-based; set-up: dose 10 mg/kg, time upper 24 hr, time lower 0.083 hr, route oral; conditions: in vivo
BXPC-3 = assay: Antiproliferative activity against human BxPC3 cells after 48 hrs by MTT assay; assay type: functional, cell-based; conditions: BXPC-3, 48 h; in short: as §3
[24] = Half life in rat at 10 mg/kg, po after 0.083 to 24 hrs by LC-MS/MS method; assay type: ADME, organism-based; conditions: in vivo
Mus musculus [25] = assay: Toxicity in nude mouse xenografted with human PANC1 cells assessed as effect on body weight at 15 to 60 mg/kg, ip administered every 2 days for 21 days measured during compound dosing; assay type: organism-based; conditions: in vivo
In short: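 Female nude mice were implanted s.c. in the right flank with 1×10^7 PANC-1 cells. After 4 weeks, mice with tumours averaging 100 mm³ were randomized into five groups. They were dosed i.p. at 15, 30 or 60 mg/kg every two days for 21 days and monitored for toxicity, tumour growth and body weight.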

MCF7 = assay: Antiproliferative activity against human MCF7 cells after 48 hrs by MTT assay; assay type: functional, cell-based; conditions: MCF7, 48 h; in short: as §3
[26] = Effective permeability of the compound at pH 7.4 by PAMPA; assay type: ADME; conditions: read-out: Peff
In short: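 Effective permeability was measured by double-sink PAMPA on a pION PAMPA Explorer.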

[27] = Half life in rat at 10 mg/kg, iv after 0.083 to 24 hrs by LC-MS/MS method; assay type: ADME, organism-based; conditions: in vivo

Question: For `Cc1c(C(=O)NC2CCN(C)CC2)oc2ccc(N(Cc3ccc(Br)cc3)S(=O)(=O)c3ccc(Br)cc3)cc12`, which Activity (PANC-1 [1]) is on record?
Answer: Active

Question: And the Cmax [2]?
Answer: 80.6 ng/mL

Question: And the Activity (PANC-1 [3])?
Answer: Active

Question: What about the AUC(0-t) [4] of the same compound?
Answer: 6220 ng·h/mL

Question: And the concentration at 36 h [5]?
Answer: > 10 ng/mL

Question: What about the bioavailability [6] of the same compound?
Answer: 86.1%

Question: What about the half-life [7] of the same compound?
Answer: 7.09 h

Question: What about the bioavailability [8] of the same compound?
Answer: 15%

Question: And the Activity (PANC-1 [9])?
Answer: 45.6%

Question: And the concentration at 36 h [10]?
Answer: > 10 ng/mL

Question: And the IC50 (A549)?
Answer: 2680 nM

Question: What about the viability at 1 µM (PANC-1 [11]) of the same compound?
Answer: 50.6%

Question: What about the inhibition in vivo at 30 mg/kg (PANC-1 [12]) of the same compound?
Answer: 66.4%

Question: What about the IC50 (HCT-116) of the same compound?
Answer: 1810 nM

Question: What about the Cmax [13] of the same compound?
Answer: 549 ng/mL

Question: And the logD [14]?
Answer: 3.15

Question: What about the viability at 2 µM (PANC-1 [15]) of the same compound?
Answer: 44.7%

Question: What about the Activity (PANC-1 [16]) of the same compound?
Answer: Dose-dependent effect

Question: And the Activity (PANC-1 [17])?
Answer: 3.7%

Question: What about the AUC(0-t) [18] of the same compound?
Answer: 7220 ng·h/mL

Question: And the Activity (Mus musculus [19])?
Answer: Active

Question: And the inhibition in vivo at 60 mg/kg (PANC-1 [20])?
Answer: 75.8%

Question: What about the Activity (Mus musculus [21]) of the same compound?
Answer: inactive

Question: And the Activity (PANC-1 [22])?
Answer: 0.2%

Question: And the AUC(0-t) [23]?
Answer: 1080 ng·h/mL

Question: And the IC50 (BXPC-3)?
Answer: 650 nM

Question: And the half-life [24]?
Answer: 6.63 h

Question: And the Activity (Mus musculus [25])?
Answer: Non-Toxic

Question: What about the IC50 (MCF7) of the same compound?
Answer: 2390 nM

Question: And the Papp [26]?
Answer: 6.54 ×10⁻⁶ cm/s

Question: And the half-life [27]?
Answer: 7.68 h

— ChEMBL document CHEMBL4130343, “Design, synthesis, and evaluation of benzofuran derivatives as novel anti-pancreatic carcinoma agents via interfering the hypoxia environment by targeting HIF-1α pathway” (Eur J Med Chem, 2017)
